Assay outcomes deposited in PubChem BioAssay by several laboratories.
FAK inh – inhibitors of human focal adhesion kinase; Q05397; biochemical FAK kinase activity assay; inhibition, %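 (tested at 7 µM)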; 97,000 compounds, 0.84% hits; AID 727
PTPN22 inh 2 – blocks human PTPN22 phosphatase activity. inhibition, % at 2 µM. 96,000 compounds, 0.21% hits. recombinant LYP catalytic domain, DiFMUP fluorescence. Q9Y2R2;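 active means inhibition at 2 µM at or above a set limit, the screen mean plus 3 SD, cut at about 24% in these data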
LYP act – increases human PTPN22 phosphatase activity; AID 697; 96,000 compounds, 0.11% hits; activation, % at 2 µM; Q9Y2R2; recombinant LYP, DiFMUP fluorescence; 0 = plate median, 100 = signal doubled;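 active means activation at 2 µM above a set limit, the mean plus 5 SD, cut at about 37% in these data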
HIV Rev-RRE inh – disrupts HIV-1 Rev binding to RRE RNA | P05866 | Rev peptide-RRE RNA binding, FRET | inhibition, % at 8 µM | 97,000 compounds, 0.79% hits;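 active means inhibition above the screen-wide mean plus 3 SD, cut at about 35% in these data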
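Test system: Cy5-tagged RRE RNA duplex with fluorescein-tagged Rev peptide; Probe or stimulus: labelled Rev peptide; Schedule: 5 min preincubation and 15 min binding, 25 °C; Signal: FRET fluorescence readout; Evaluation: % inhibition from 671/540 nm acceptor-to-donor ratio, scaled between controls; Control set: DMSO and neomycin B.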
EphB4 antag – EphB4-ephrin-B2 interaction antagonism | EphB4 LBD / TNYL-RAW-Alexa532 peptide, fluorescence polarization | inhibition, % at 7 µM | 97,000 compounds, 0.15% hits | AID 720;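 active means inhibition above the screen-wide mean inhibition plus 3 SD, cut at about 15% in these data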
FAK inh confirm – confirmation of human focal adhesion kinase (FAK) inhibitors | shares compounds with FAK inh | FAK kinase biochemical inhibition assay | inhibition, % at 7 µM | 750 compounds, 28% hits
Of the large screens only hits and unclear results are named; the others gave an inactive call (follow-up assays come after a bar, where shown); [ ] = another dose, or the depositor's remark. The list is not random: actives were taken first. Their share in the collection is about 1.9%. Unless noted, no stated cut-off is given here; in the data, active means inhibition above about 19%; inactive means the rest.

CC1(C)Cc2c(C#N)c(N3CCN(C(=O)c4ccccc4Cl)CC3)nc(-c3ccco3)c2CS1	FAK inh 25, HIV Rev-RRE inh 51 | FAK inh confirm inactive
O=C(COC(=O)CC1CC2CCC1C2)NC(=O)NCc1ccco1 (configuration not stated)	none
Nc1c(C(=O)Nc2nc3ccccc3s2)sc2nc(-c3cccs3)ccc12	FAK inh 49, PTPN22 inh 2 35, HIV Rev-RRE inh 133[fluorescence artefact?] | FAK inh confirm 27
Cn1c(=O)cc(SCC(=O)NCCCN2CCN(c3ccc(F)cc3)CC2)c2ccccc21	none
O=C(OCC(=O)N1CCN(C(=O)c2ccco2)CC1)c1cc(-c2ccc(Cl)c(Cl)c2Cl)nc2ccccc12	FAK inh 35 | FAK inh confirm 19
CCOc1cc(C)c(S(=O)(=O)Nc2ccc3cn[nH]c3c2)cc1C	none
C=C(c1cccc2ccccc12)P(=O)(O)O	FAK inh 29 | FAK inh confirm 20
CCN(CC)C(=O)c1ccc(CS(=O)(=O)c2ccc(OC)cc2)o1	none
CCOc1cc(/C=C2/SC(=Nc3ccccc3)N(Cc3cccnc3)C2=O)ccc1OCC#N	none
O=C(OCCN=C1NS(=O)(=O)c2ccccc21)c1cccnc1	FAK inh 51 | FAK inh confirm 28
Cc1ccc(Cn2c(=N)c(C(=O)NCc3ccco3)cc3c(=O)n4ccccc4nc32)cc1	FAK inh 40, PTPN22 inh 2 31 | FAK inh confirm inactive
CCOc1ccc(NC(=O)CSc2nc(C)c3c(c2C#N)CCCC3)cc1	none
Cn1c(=O)c2c(nc(SCC(=O)O)n2Cc2cc3c(cc2Cl)OCO3)n(C)c1=O	none
COCCCNc1c2c3c(cccc3[nH]c1=O)C(=O)c1ccccc1-2	FAK inh 20, HIV Rev-RRE inh 141[fluorescence artefact?], EphB4 antag 48[fluorescence artefact?] | FAK inh confirm inactive
N#Cc1c(N2CCCCC2)nc(N2CCCCC2)c2c1CCN(Cc1ccccc1)C2	none
O=C(OCC(=O)N1CCN(C(=O)c2ccco2)CC1)c1cc(-c2ccco2)nc2ccccc12	FAK inh 69 | FAK inh confirm inactive
CCCCNC(=O)CN(C1CCCCC1)S(C)(=O)=O	none
CCn1c2ccccc2c2cc(NC(=O)C(C)Oc3ccc(OC)cc3)ccc21 (configuration not stated)	none
Cc1sc2nc(C3CC3)nc(SCC(=O)NCc3ccco3)c2c1C	FAK inh 31 | FAK inh confirm inactive
C=CCn1c(N)c(C(=O)NCCC2=CCCCC2)sc1=S	none
O=C(N/N=C/c1ccc(F)cc1)c1cc(-c2ccco2)nc2ccccc12	FAK inh 72 | FAK inh confirm 45
CC(C)(C)C(=O)Nc1ccc(C(=O)NNC(=O)Cc2ccccc2)cc1	none
COc1ccc2nc(C)cc(SCC(=O)N/N=C/c3cccc4ccccc34)c2c1	FAK inh 32 | FAK inh confirm 23
CCCN(Cc1cc2ccc(C)cc2[nH]c1=O)S(=O)(=O)c1ccccc1	none
CN(C)C(/C=C/Nc1ccc(F)cc1)=C(C#N)C#N	none (no result: PTPN22 inh 2, LYP act)
N#Cc1cc2ccc(N3CCOCC3)cc2cc1C#N	FAK inh 23 | FAK inh confirm inactive
Nc1c(C(=O)Nc2ccccc2)sc2nc(-c3ccco3)ccc12	FAK inh 26, HIV Rev-RRE inh 36 | FAK inh confirm inactive
Cc1ccc(C)n1Cc1ccc(C(=O)O)cc1	FAK inh 78 | FAK inh confirm inactive
CCOC(=O)c1cccc2c1-c1ccccc1/C2=N/O	FAK inh 49 | FAK inh confirm 26
Cc1ccc(N2CC(C(=O)Nc3ccc4c(c3)OCO4)CC2=O)cc1 (configuration not stated)	FAK inh 40 | FAK inh confirm inactive
O=c1oc2ccccc2c(Nc2ccc3ccccc3c2)c1[N+](=O)[O-]	FAK inh 24 | FAK inh confirm inactive
COC(=O)CSc1cc(C)nc2ccc(OC)cc12	FAK inh 19 | FAK inh confirm inactive
COC(=O)/C(C#N)=C1/SC=C(C)N1c1ccccc1	none
COc1cc(OC)nc(Oc2ccccc2C(=O)Oc2ccc(F)cc2Cl)n1	none
O=C(Cc1ccc(F)cc1)Nc1c2c(nn1-c1cccc(Cl)c1)CS(=O)C2 (configuration not stated)	none
COc1cccc(Nc2ncnc3nc[nH]c23)c1	FAK inh 23 | FAK inh confirm inactive
CCc1nnc(NC(=O)c2nc3nc(C)cc(C)n3n2)s1	none
CC1CCCCN1C(=O)CSc1ccc(-c2ccc(F)cc2)nn1 (configuration not stated)	FAK inh 26 | FAK inh confirm inactive
COc1ccc(NC(=S)NNC(=O)Cn2nc([N+](=O)[O-])cc2C)cc1	none
COc1ccc(/C=C\C(=O)c2c(O)ccc3c(C)cc(=O)oc23)cc1OC	none
Cc1ccc(C(=O)N2CCN(c3ccc(Cl)cc3)CC2)cc1	none
Clc1ccc(OCc2nn3c(-c4ccco4)nnc3s2)c(Cl)c1	FAK inh 39 | FAK inh confirm inactive
O=C(N/N=C/C=C/c1ccccc1)c1cc2c(ccc3ccccc32)o1	FAK inh 42, PTPN22 inh 2 32 | FAK inh confirm inactive
O=C(NCc1ccco1)c1cccn2c(=O)c3cc4ccccc4cc3nc12	FAK inh 37, HIV Rev-RRE inh 57 | FAK inh confirm inactive
OC(COc1ccc(C2C=CCC2)cc1)CN1CCCCC1 (configuration not stated)	FAK inh 22 | FAK inh confirm inactive
N/C(=N\OC(=O)c1cccc2ccccc12)c1cccc([N+](=O)[O-])c1	FAK inh 28 | FAK inh confirm inactive
O=C(c1cccs1)[C@@H]1[C@@H]2C(=O)N(Cc3ccc4c(c3)OCO4)C(=O)[C@@H]2C2c3ccccc3C=CN21 (some centres not stated)	FAK inh 20 | FAK inh confirm inactive
COc1ccc(C2C(C#N)=C(N)Oc3c2sc2nc(C)cc(C)c32)cc1 (configuration not stated)	FAK inh 29 | FAK inh confirm inactive
CCOc1cc(/C=C2/NC(=S)NC2=O)ccc1OCc1ccc([N+](=O)[O-])cc1	FAK inh 41 | FAK inh confirm 22
CC(C)c1ccc(C2C3CSCC=C3C(C#N)=C(N)C2(C#N)C#N)cc1 (configuration not stated)	none
N#CC1=C(N)C(C#N)(C#N)C(c2ccncc2)C2CN(C(=O)OCc3ccccc3)CC=C12 (configuration not stated)	none
Cc1ccc(S(=O)(=O)N=Nc2c(O)[nH]c3ccccc23)cc1	none
COc1cccc(CN2CCN(C(=O)c3ccco3)CC2)c1OC	none
CCc1c(C)sc(NC(=O)c2cc(C)no2)c1C#N	none
Cc1ccc(Nc2ncnc3nc[nH]c23)cc1Cl	FAK inh 31 | FAK inh confirm inactive
O=C(Cc1cccs1)Nc1ccc(-c2nnn(CC(=O)N3CCOCC3)n2)cc1	FAK inh 25 | FAK inh confirm inactive
